Data reported in publication PMC4004768 (The Journal of antibiotics, 2013).

Assays:
B. subtilis ATCC 6633 [1] = experiment: membrane potential by flow cytometry with DiOC2; format: cell-based, Bacillus subtilis; details: 0, 0.2, 2, 20 μM, triplicate flow cytometry
Summary of the method: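 Flow cytometry on bacteria exposed to the test compound at 0, 0.2, 2 and 20 μM, with DiOC2 as the membrane-potential dye. The read-out is mean fluorescence intensity averaged over triplicate measurements. An alternative read-out is the ratio of fluorescence at 610 and 530 nm.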

B. subtilis ATCC 6633 [2] = experiment: propidium iodide uptake; format: cell-based, Bacillus subtilis; details: B. subtilis ATCC 6633, lower efficiency than nisin
B. subtilis ATCC6633 = experiment: antimicrobial activity assay in liquid medium; format: cell-based, Bacillus subtilis
[3] = cited from earlier work
[4] = specific activity against B. subtilis ATCC6633, liquid medium

Substance: Geobacillin I
- change in mean fluorescence intensity (MFI), DiOC2 (B. subtilis ATCC 6633 [1]): significant decrease
- efficiency in PI uptake relative to nisin (B. subtilis ATCC 6633 [2]): two-fold lower
- MIC relative to nisin (B. subtilis ATCC6633; B. subtilis ATCC 6633, higher MIC compared to nisin): four-fold higher
- IC50 (B. subtilis ATCC6633; [4]): 560 ± 10 nM
- MIC (B. subtilis ATCC6633; [4]): 1.0 µM
- stability at physiological pH compared to nisin [3]: higher stability
